According to ChEMBL document CHEMBL4765336, “Discovery of coumarin derivatives as potent and selective cyclin-dependent kinase 9 (CDK9) inhibitors with high antitumour activity” (Eur J Med Chem, 2020):
pIC50: −log10 of the molar value.

Columns and labels:
[1] = Toxicity in BALB/c nude mouse xenografted with human MV4-11 cells assessed as body weight loss at 40 mg/kg, iv administered once daily for 21 days and measured 2 or 3 times per week; format: organism-based; conditions: in vivo, 504 h, time 21 day
Summary of the method: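 Female BALB/c nude mice, six weeks old, with subcutaneous right-flank MV4-11 xenografts (5 million cells in PBS mixed 1:1 with Matrigel). Daily intravenous dosing started at tumour size 150–200 mm³, 6 mice per group, for 21 consecutive days. Vehicle was dimethylacetamide 20%/polyoxyethylated castor oil 40%/anhydrous ethanol 40%. Body weight was recorded two or three times weekly, and mortality was monitored throughout treatment.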

MV4-11 [2] = assay: Antitumor activity against human MV4-11 cells xenografted in Balb/c nude mouse assessed as reduction in tumor volume at 40 mg/kg, iv administered once daily for 21 days (reference value: 1.00 g); format: functional; conditions: time 21 day
[3] = molecular target: Cyclin-dependent kinase 5/CDK5 activator 1 (Homo sapiens, UniProt Q00535); assay: Inhibition of CDK5/p25 (unknown origin) preincubated for 20 mins followed by ATP addition and measured after 120 mins in presence of [33P-gamma] ATP by hotspot kinase assay; format: protein-complex assay
Summary of the method: (§1)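 Radiometric filter-binding assay: kinase and substrate in 20 mM Hepes pH 7.5, 10 mM MgCl2, 1 mM EGTA, 0.02% Brij35, 0.02 mg/mL BSA, 0.1 mM Na3VO4, 2 mM DTT, 1% DMSO. Compound (top 1/10/27 μM, 3-fold serial dilutions) preincubated 20 min at 25 °C. ATP plus [γ-33P]ATP added to 10 μM final, reacted 120 min at 25 °C. IC50 from curve fit, duplicate mean.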

CDK6/cyclin D3 = CDK6/cyclin D3 (Homo sapiens, UniProt Q00534); assay: Inhibition of CDK6/Cyclin D3 (unknown origin) preincubated for 20 mins followed by ATP addition and measured after 120 mins in presence of [33P-gamma] ATP by hotspot kinase assay; format: protein-complex assay; summary of the method: as §1
[4] = molecular target: Serine/threonine-protein kinase MAK (Homo sapiens) (UniProt P20794); assay: Inhibition of MAK (unknown origin) assessed as enzyme activity at 1 uM preincubated for 20 mins followed by ATP addition and measured after 120 mins in presence of [33P-gamma] ATP by hotspot kinase assay relative to control; design: scale not given: the % may be the effect or the level left; conditions: time 140.0 min
Summary of the method: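 Radiometric filter-binding kinase assay, buffer pH 7.5 with 10 mM MgCl2 and 1% DMSO. Compound tested at a single 1.0 μM, preincubated 20 min at 25 °C. Reaction started with ATP/[γ-33P]ATP at 10 μM final, run 120 min at 25 °C. Remaining % enzyme activity reported, n=2.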

BXPC-3 = assay: Antiproliferative activity against human BxPC3 cells assessed as inhibition of cell growth incubated for 72 hrs by Celltiter-Glo luminescent assay; format: functional, cell-based; conditions: BXPC-3, 72 h
Summary of the method: (§2)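 Cells seeded in growth medium and held overnight at 37 °C; medium-only wells served as background. DMSO stocks were diluted in medium to 3× final and added; cells incubated 72 h at 37 °C, 5% CO2. Viability read by CellTiter-Glo luminescence after 60 min at room temperature. IC50 from curve fit, mean of duplicate.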

PANC-1 = assay: Antiproliferative activity against human PANC-1 cells assessed as inhibition of cell growth incubated for 72 hrs by Celltiter-Glo luminescent assay; format: functional, cell-based; conditions: PANC-1, 72 h; summary of the method: as §2
MIA PaCa-2 = assay: Antiproliferative activity against human MIA PaCa-2 cells assessed as inhibition of cell growth incubated for 72 hrs by Celltiter-Glo luminescent assay; format: functional, cell-based; conditions: MIA PaCa-2, 72 h; summary of the method: as §2
SW-620 = assay: Antiproliferative activity against human SW-620 cells assessed as inhibition of cell growth incubated for 72 hrs by Celltiter-Glo luminescent assay; format: functional, cell-based; conditions: SW-620, 72 h; summary of the method: as §2
A549 = assay: Antiproliferative activity against human A549 cells assessed as inhibition of cell growth incubated for 72 hrs by Celltiter-Glo luminescent assay; format: functional, cell-based; conditions: A549, 72 h; summary of the method: as §2
[5] = Metabolic stability in human liver microsomes assessed as intrinsic clearance at 1 uM incubated up to 60 mins in presence of NADPH by LC-MS/MS analysis; format: ADME, Microsome; conditions: read-out: CLH
Summary of the method: (§3)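 Liver microsomes (0.5 mg/mL) incubated at 37 °C with compound at 1.0 μM final, 3 mM MgCl2 and 1 mM NADPH in 100 mM PBS pH 7.4. Samples taken at 0, 5, 15, 30, 60 min; remaining parent measured by LC-MS/MS. k = −slope, T1/2 = 0.693/k, CLint = k/microsomal protein concentration. Midazolam served as control.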

[6] = Metabolic stability in monkey liver microsomes assessed as half life at 1 uM incubated up to 60 mins in presence of NADPH by LC-MS/MS analysis; format: ADME, Macaca mulatta, Microsome; conditions: rhesus monkey; summary of the method: as §3
[7] = Metabolic stability in dog liver microsomes assessed as half life at 1 uM incubated up to 60 mins in presence of NADPH by LC-MS/MS analysis; format: ADME, Canis lupus familiaris, Microsome; summary of the method: as §3
[8] = Metabolic stability in dog liver microsomes assessed as intrinsic clearance at 1 uM incubated up to 60 mins in presence of NADPH by LC-MS/MS analysis; format: ADME, Canis lupus familiaris, Microsome; conditions: read-out: CLH; summary of the method: as §3
[9] = Metabolic stability in rat liver microsomes assessed as intrinsic clearance at 1 uM incubated up to 60 mins in presence of NADPH by LC-MS/MS analysis; format: ADME, Microsome; conditions: read-out: CLH; summary of the method: as §3
[10] = AUC (0 to t) in ICR mouse at 30 mg/kg, po measured up to 24 hrs by LC-MS/MS analysis; format: ADME, organism-based; design: route oral, dose 30 mg/kg, time <=24; conditions: in vivo
Summary of the method: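 Male ICR mice (25.1–28.8 g, n=9), fasted overnight (12 h), single oral gavage 30 mg/kg as 3 mg/mL in 0.5% CMC-Na with 0.2% Tween 80. Venous blood drawn into EDTA-K2 at 0, 0.25, 0.5, 1, 2, 4, 8, 24 h. Plasma protein-precipitated with ACN and run on LC-MS/MS (C18, formic acid/ACN). Noncompartmental parameters taken from composite mean concentration-time data.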

[11] = AUC (0 to t) in ICR mouse at 2 mg/kg, iv measured up to 24 hrs by LC-MS/MS analysis; format: ADME, organism-based; design: route intravenous, dose 2 mg/kg, time <=24; conditions: in vivo
[12] = Clearance in ICR mouse at 2 mg/kg, iv measured up to 24 hrs by LC-MS/MS analysis; format: ADME, organism-based; conditions: in vivo
Summary of the method: (§4)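 Male ICR mice (25.1–28.8 g, n=9), fasted 12 h, given a single i.v. dose of 2.0 mg/kg at 0.4 mg/mL in DMSO/PEG200/saline (1:1:3). Blood sampled at 0, 0.083, 0.25, 0.5, 1, 2, 4, 8, 24 h. Plasma ACN-precipitated and quantified by LC-MS/MS. Parameters derived from composite mean plasma concentration-time data.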

[13] = Volume of distribution at steady state in ICR mouse at 2 mg/kg, iv measured up to 24 hrs by LC-MS/MS analysis; format: ADME, organism-based; conditions: in vivo, read-out: Vdss; summary of the method: as §4
MV4-11 [14] = assay: Antitumor activity against human MV4-11 cells xenografted in Balb/c nude mouse assessed as tumor growth inhibition at 40 mg/kg, iv administered once daily for 21 days and measured twice a week by vernier caliper method relative to control; format: functional; conditions: MV4-11, iv, 504 h, time 21 day, read-out: TGI

Serine/threonine-protein kinase MAK (Homo sapiens), sequence (P20794 whole entry): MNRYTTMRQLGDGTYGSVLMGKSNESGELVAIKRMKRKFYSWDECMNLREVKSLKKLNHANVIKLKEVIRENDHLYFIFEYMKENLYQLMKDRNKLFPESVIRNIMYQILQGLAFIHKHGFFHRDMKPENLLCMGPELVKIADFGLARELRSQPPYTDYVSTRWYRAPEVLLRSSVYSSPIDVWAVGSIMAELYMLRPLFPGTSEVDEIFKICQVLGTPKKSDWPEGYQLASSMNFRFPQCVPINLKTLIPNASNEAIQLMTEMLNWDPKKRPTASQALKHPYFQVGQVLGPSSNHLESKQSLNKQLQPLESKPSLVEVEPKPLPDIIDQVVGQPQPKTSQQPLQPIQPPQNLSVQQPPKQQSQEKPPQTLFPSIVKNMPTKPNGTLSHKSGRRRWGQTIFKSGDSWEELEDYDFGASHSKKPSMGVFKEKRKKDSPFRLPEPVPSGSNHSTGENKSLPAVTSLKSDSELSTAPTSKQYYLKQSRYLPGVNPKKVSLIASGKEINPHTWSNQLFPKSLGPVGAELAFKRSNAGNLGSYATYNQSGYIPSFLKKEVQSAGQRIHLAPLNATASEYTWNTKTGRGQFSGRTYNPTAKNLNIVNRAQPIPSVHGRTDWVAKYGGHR
Cyclin-dependent kinase 5/CDK5 activator 1, sequence (Q00535 whole entry): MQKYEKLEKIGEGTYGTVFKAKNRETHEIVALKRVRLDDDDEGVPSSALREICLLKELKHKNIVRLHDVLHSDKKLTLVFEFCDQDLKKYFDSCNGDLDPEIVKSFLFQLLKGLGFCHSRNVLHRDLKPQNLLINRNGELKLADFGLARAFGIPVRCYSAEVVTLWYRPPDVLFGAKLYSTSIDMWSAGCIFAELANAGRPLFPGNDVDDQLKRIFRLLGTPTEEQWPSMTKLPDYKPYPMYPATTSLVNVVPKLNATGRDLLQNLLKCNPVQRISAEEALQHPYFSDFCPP
Cyclin-dependent kinase 5/CDK5 activator 1, sequence (Q15078 whole entry, further chain): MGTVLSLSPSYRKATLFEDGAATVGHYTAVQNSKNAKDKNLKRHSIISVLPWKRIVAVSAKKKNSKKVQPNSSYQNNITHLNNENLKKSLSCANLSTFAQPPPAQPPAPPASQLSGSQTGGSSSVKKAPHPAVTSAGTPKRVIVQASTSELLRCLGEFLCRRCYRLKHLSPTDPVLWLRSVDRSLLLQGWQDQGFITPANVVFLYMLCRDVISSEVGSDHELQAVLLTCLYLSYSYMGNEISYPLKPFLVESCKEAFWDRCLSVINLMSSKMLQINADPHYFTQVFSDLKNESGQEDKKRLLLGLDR
CDK6/cyclin D3, sequence (P30281 whole entry): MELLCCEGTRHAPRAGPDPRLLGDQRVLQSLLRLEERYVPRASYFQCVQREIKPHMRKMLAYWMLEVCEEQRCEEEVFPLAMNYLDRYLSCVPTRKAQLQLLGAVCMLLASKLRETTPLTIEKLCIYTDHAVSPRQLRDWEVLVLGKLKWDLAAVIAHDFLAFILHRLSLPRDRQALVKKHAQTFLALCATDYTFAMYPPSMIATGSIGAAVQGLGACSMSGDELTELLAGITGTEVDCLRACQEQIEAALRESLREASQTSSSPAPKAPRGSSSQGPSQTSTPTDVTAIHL
CDK6/cyclin D3, sequence (Q00534 whole entry): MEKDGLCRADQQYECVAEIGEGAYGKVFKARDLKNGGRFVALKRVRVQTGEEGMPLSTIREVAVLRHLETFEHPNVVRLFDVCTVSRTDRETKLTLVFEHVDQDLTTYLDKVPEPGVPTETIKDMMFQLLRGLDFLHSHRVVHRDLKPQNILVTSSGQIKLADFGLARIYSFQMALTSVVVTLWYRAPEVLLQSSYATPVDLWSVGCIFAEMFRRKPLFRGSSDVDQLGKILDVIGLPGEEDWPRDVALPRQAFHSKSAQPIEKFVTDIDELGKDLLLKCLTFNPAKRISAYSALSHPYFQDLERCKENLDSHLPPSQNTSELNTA

COc1cc(F)ccc1-c1nc(Nc2ccc3c(N4CCOCC4)c(C(C)=O)c(=O)oc3c2)ncc1F
Activity [1]: Non-Toxic
Activity (MV4-11 [2]): 0.18 g
pIC50 [3]: 5.90
pIC50 (CDK6/cyclin D3): 6.47
Activity [4]: < 10%
pIC50 (BXPC-3): 7.10
pIC50 (PANC-1): 6.52
pIC50 (MIA PaCa-2): 6.34
pIC50 (SW-620): 6.37
pIC50 (A549): 6.33
microsomal CLint at 1 µM [5]: 38.8 µL/min/mg
half-life at 1 µM [6]: 24.2 min
half-life at 1 µM [7]: 14 min
microsomal CLint at 1 µM [8]: 98.7 µL/min/mg
microsomal CLint at 1 µM [9]: 689 µL/min/mg
AUC(0-t) at 24 h [10]: 1200 ng·h/mL
AUC(0-t) at 24 h [11]: 560 ng·h/mL
clearance [12]: 59.3 mL/min/kg
Vd [13]: 0.67 L/kg
inhibition in vivo at 40 mg/kg (MV4-11 [14]): 100%
